The values below come from ChEMBL document CHEMBL1154414, “In vitro and in vivo activities of T-705 against arenavirus and bunyavirus infections” (Antimicrob Agents Chemother, 2007).

Assay [1] deals with Pichinde virus. The assay is described as follows: Antiviral activity against Pichinde virus An 4763 infected Syrian golden hamster assessed as mean day of death at 20 mg/kg, po twice daily for 7 days administered 72 hrs post viral-challenge measured on day 7 of viral infection. The format is functional. Summed up:
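Groups of 15 hamsters (placebo 25-30) were challenged intraperitoneally (bilateral, 65 PFU) and dosed twice daily by oral gavage in 0.4% CMC for 5 to 7 days.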

Assay [2] relates to Punta Toro virus. Put plainly: Antiviral activity against 5000 PFU Punta Toro virus Adames infected C57BL/6 mouse assessed as mean viral titer per 0.1 g of liver at 10 mg/kg, po twice daily administered 24 hrs post viral challenge measured on day 3 of viral infection. The class given is functional. Summed up: (§1)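 Mice were infected subcutaneously with PTV and dosed by oral gavage twice daily; 5 per group (10 placebo) were killed on day 3 or 4. Liver homogenate or serum was serially diluted onto triplicate LLC-MK2 monolayers, and CPE was read 6–8 days later. 50% endpoints gave log10 CCID50 per 0.1 g liver or 0.1 ml serum. Detection range was 2.8–9.5; undetectable samples were assigned <2.8.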

Assay [3] deals with Punta Toro virus. Put plainly: Antiviral activity against 5000 PFU Punta Toro virus Adames infected C57BL/6 mouse assessed as mean viral titer per 0.1 g of liver at 30 mg/kg, po twice daily administered 24 hrs post viral challenge measured on day 3 of viral infection. The class given is functional. The procedure, abridged:
as §1

For assay [4], the system named is Pichinde virus. The assay is described as follows: Antiviral activity against Pichinde virus An 4763 infected Syrian golden hamster assessed as mean viral titer per 0.1 g of liver at 50 mg/kg, po twice daily for 7 days administered 24 hrs post viral-challenge measured on day 7 of viral infection. The format is functional. Summed up:
(§2)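 Hamsters (groups of 15, placebo 25-30) were dosed orally by gavage twice daily (drug suspended in 0.4% CMC) after bilateral intraperitoneal challenge with 65 PFU. Five per group were killed on day 7. Liver homogenate or serum was serially diluted onto triplicate B-SC-1 wells, CPE was read at 6-8 days, and the 50% endpoint was taken. Range was 2.8-9.5 log10 CCID50/0.1 g or 0.1 ml, with undetectable assigned <2.8.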

The subject of assay [5] is Punta Toro virus. Put plainly: Antiviral activity against 5000 PFU Punta Toro virus Adames infected C57BL/6 mouse assessed as mean viral titer per 0.1 mL of serum at 30 mg/kg, po twice daily administered 24 hrs post viral challenge measured on day 3 of viral infection. The format is functional. Summed up:
as §1

The subject of assay [6] is Pichinde virus. The assay is described as follows: Antiviral activity against Pichinde virus An 4763 infected Syrian golden hamster assessed as animals with detectable virus level in serum at 50 mg/kg, po twice daily for 7 days administered 72 hrs post viral-challenge measured on day 7 of viral infection. The class given is functional. Summed up: as §2
The subject of assay [7] is Punta Toro virus. Put plainly: Antiviral activity against 50 PFU Punta Toro virus Adames infected C57BL/6 mouse assessed as mean viral titer per 0.1 g of liver at 30 mg/kg, po twice daily administered 24 hrs post viral challenge measured on day 3 of viral infection. The format is functional. The procedure, abridged:
(§3)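 Mice were infected subcutaneously with PTV and dosed by oral gavage twice daily with drug in 0.4% CMC. Five per group (10 placebo) were sacrificed on day 3 or 4. Serially diluted liver homogenate or serum went into triplicate LLC-MK2 wells, and CPE 50% endpoints were read at 6–8 days. The range was 2.8–9.5 log10 CCID50/0.1 g or 0.1 ml, with undetectable samples set to 2.8 and saturated samples to 9.5.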

Assay [8] has as its system Punta Toro virus. The assay is described as follows: Antiviral activity against 50 PFU Punta Toro virus Adames infected C57BL/6 mouse assessed as mean viral titer per 0.1 mL of serum at 30 mg/kg, po twice daily administered 24 hrs post viral challenge measured on day 3 of viral infection. The class given is functional. Summed up:
as §3

The subject of assay [9] is Pichinde virus. The assay is described as follows: Antiviral activity against Pichinde virus An 4763 infected Syrian golden hamster assessed as mean serum ALT levels at 20 mg/kg, po twice daily for 7 days administered 24 hrs post viral-challenge measured on day 7 of viral infection. The format is functional. Summed up:
(§4)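 Hamsters were challenged intraperitoneally (bilateral, 65 PFU) and given twice-daily oral gavage doses (0.4% CMC vehicle). Five per group were sacrificed on day 7 and serum was collected. Serum ALT activity was measured by kinetic assay. Three sham-infected animals set the baselines.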

In assay [10] the test system is Pichinde virus. Put plainly: Antiviral activity against Pichinde virus An 4763 infected Syrian golden hamster assessed as mean viral titer per 0.1 mL of serum at 50 mg/kg, po twice daily for 7 days administered 72 hrs post viral-challenge measured on day 7 of viral infection. The format is functional. The procedure, abridged: as §2
Assay [11] relates to Punta Toro virus. The assay is described as follows: Antiviral activity against 500 PFU Punta Toro virus Adames infected C57BL/6 mouse assessed as mean day of death at 30 mg/kg, po twice daily for 5 days administered 24 hrs post viral challenge. The class given is functional. The procedure, abridged: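 Groups of 15 mice (25–30 placebo) were inoculated subcutaneously with PTV. Drug in 0.4% carboxymethylcellulose was given by oral gavage twice daily.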

Assay [12] relates to Punta Toro virus. Put plainly: Antiviral activity against Punta Toro virus Adames infected Syrian golden hamster assessed as animals with detectable virus level in liver at 30 mg/kg, […] measured on day 4 of viral infection. The class given is functional. The conditions noted are these: route oral.
In assay [13] the test system is Pichinde virus. The assay is described as follows: Antiviral activity against Pichinde virus An 4763 infected Syrian golden hamster assessed as mean viral titer per 0.1 g of liver at 50 mg/kg, po twice daily for 7 days administered 72 hrs post viral-challenge measured on day 7 of viral infection. The format is functional. The procedure, abridged: as §2
The test system of assay [14] is Punta Toro virus. The assay is described as follows: Antiviral activity against 5000 PFU Punta Toro virus Adames infected C57BL/6 mouse assessed as animals with detectable virus level in serum at 30 mg/kg, po twice daily administered 24 hrs post viral challenge measured on day 3 of viral infection. The class given is functional. Summed up:
as §1

Assay [15] has as its system Punta Toro virus. The assay is described as follows: Antiviral activity against Punta Toro virus Adames assessed as inhibition of virus-induced visual cytopathic effect after 3 to 5 days. The format is functional, organism-based. Summed up:
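Virus in medium with 2% FBS was used at the CCID50 that gave maximal CPE. Half-log drug dilutions (DMSO stock, ≤1% DMSO at the top concentration) were added at infection. EC50 was derived by regression analysis.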
A general note: Cytopathic effects are the visible damage that an infection or toxin causes in cultured cells.

Assay [16] has as its system Punta Toro virus. The assay is described as follows: Antiviral activity against Punta Toro virus Adames infected Syrian golden hamster assessed as mean day of death at 30 mg/kg, po twice daily for 6 days administered 4 hrs before viral challenge. The class given is functional. The procedure, abridged: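 Hamsters (groups of 15, placebo 25-30) were challenged subcutaneously with 50 PFU and dosed twice daily by oral gavage in 0.4% CMC vehicle.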

Assay [17] deals with Pichinde virus. Put plainly: Antiviral activity against Pichinde virus An 4763 infected Syrian golden hamster assessed as mean viral titer per 0.1 g of liver at 20 mg/kg, po twice daily for 7 days administered 72 hrs post viral-challenge measured on day 7 of viral infection. The class given is functional. Summed up:
as §2

For assay [18], the system named is Pichinde virus. The assay is described as follows: Antiviral activity against Pichinde virus An 4763 infected Syrian golden hamster assessed as mean serum ALT levels at 50 mg/kg, po twice daily for 7 days administered 24 hrs post viral-challenge measured on day 7 of viral infection. The format is functional. The procedure, abridged:
as §4

The subject of assay [19] is Pichinde virus. Put plainly: Antiviral activity against Pichinde virus An 4763 infected Syrian golden hamster assessed as animals with detectable virus level in liver at 50 mg/kg, po twice daily for 7 days administered 72 hrs post viral-challenge measured on day 7 of viral infection. The class given is functional. Summed up: as §2
Assay [20] has as its system Pichinde virus. Put plainly: Antiviral activity against Pichinde virus An 4763 infected Syrian golden hamster assessed as mean serum ALT levels at 50 mg/kg, po twice daily for 7 days administered 72 hrs post viral-challenge measured on day 7 of viral infection measured on day 7 of viral infection. The format is functional. Summed up:
as §4

The subject of assay [21] is Pichinde virus. Put plainly: Antiviral activity against Pichinde virus An 4763 infected Syrian golden hamster assessed as mean viral titer per 0.1 g of liver at 20 mg/kg, po twice daily for 7 days administered 24 hrs post viral-challenge measured on day 7 of viral infection. The class given is functional. Summed up:
as §2

SMILES strings stand for the structures.

On to `NC(=O)c1nc(F)cnc1O` [FAVIPIRAVIR], for which the Activity was 8.1 days in the assay on Pichinde virus [1]; 100% in the assay with Pichinde virus [6]; 1583 IU/L in the assay with Pichinde virus [9]; 5 days in the assay on Punta Toro virus [11]; 40% in the assay on Punta Toro virus [12]; 80% in the assay on Punta Toro virus [14]. For the same compound, the Activity in the assay with Punta Toro virus [16] was determined as 6 days; in the assay on Pichinde virus [18], 61 IU/L; in the assay with Pichinde virus [19], 100%; in the assay on Pichinde virus [20], 411 IU/L. The log10CCID50 with Punta Toro virus [2] is less than 2.9; in the assay with Punta Toro virus [3], less than 2.9; in the assay on Pichinde virus [4], 5.7; in the assay with Punta Toro virus [5], less than 3.3; with Punta Toro virus [7] it was less than 2.8; with Punta Toro virus [8] it was less than 4.4. For the same compound, the log10CCID50 in the assay on Pichinde virus [10] is recorded as 6.6; in the assay on Pichinde virus [13], 6.8; in the assay with Pichinde virus [17], greater than 8.6; in the assay on Pichinde virus [21], greater than 8.4. The EC50 with Punta Toro virus [15] was 191 µM.
On to `NC(=O)c1ncn([C@@H]2O[C@H](CO)[C@@H](O)[C@H]2O)n1` [RIBAVIRIN], for which the Activity amounted to 18.3 days with Pichinde virus [1]; 100% with Pichinde virus [6]; 24 IU/L in the assay on Pichinde virus [9]; 5.3 days in the assay with Punta Toro virus [11]; 0% with Punta Toro virus [12]; 60% with Punta Toro virus [14]. The Activity in the assay with Punta Toro virus [16] is 13.3 days; in the assay on Pichinde virus [18] it was 26 IU/L; with Pichinde virus [19], 100%; in the assay on Pichinde virus [20], 15 IU/L. For the same compound, the log10CCID50 in the assay on Punta Toro virus [2] is reported as less than 2.8; in the assay on Punta Toro virus [3], less than 2.9; with Pichinde virus [4] it was 4.2; in the assay with Punta Toro virus [5], less than 4.2; with Punta Toro virus [7] it was less than 2.8; in the assay with Punta Toro virus [8], 6.1. Moreover, the log10CCID50 in the assay on Pichinde virus [10] is listed as 6; with Pichinde virus [13], 6.5; in the assay on Pichinde virus [17], 6.8; in the assay with Pichinde virus [21], 6. The EC50 in the assay on Punta Toro virus [15] was 172 µM.

The term EC50 denotes the concentration needed to bring the measured effect to its halfway point.
